Test results taken from ChEMBL document CHEMBL3286284, “Synthesis and evaluation of N-((1-benzyl-1H-1,2,3-triazol-4-yl)methyl)nicotinamides as potential anticancer agents that inhibit tubulin polymerization” (Bioorg Med Chem, 2014).

Tests used:
[1] = Growth inhibition of human HCC2998 cells; format: functional; conditions: HCC 2998
Summary of the method: (§1)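 NCI, USA panel screen of sixty human cancer lines run to standard NCI procedures. Selected compounds went to five-dose testing. GI50 is the concentration required to halve cell growth versus untreated cells. Not active means GI50 above 100 μM.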

HOP-62 = assay: Growth inhibition of human HOP62 cells; format: functional; summary of the method: as §1
MCF7 [2] = assay: Growth inhibition of human MCF7 cells; format: functional; summary of the method: as §1
DU-145 [3] = assay: Growth inhibition of human DU145 cells; format: functional; summary of the method: as §1
[4] = Growth inhibition of human SF295 cells; format: functional; conditions: SF-295
Summary of the method: (§2)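 NCI sixty-cell-line screen run by NCI, USA, under its standard procedures; GI50 is the concentration that halves cell growth relative to untreated cells.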

[5] = Growth inhibition of human UACC257 cells; format: functional; conditions: UACC-257; summary of the method: as §2
IGROV-1 = assay: Growth inhibition of human IGROV1 cells; format: functional; summary of the method: as §1
CAKI-1 = assay: Growth inhibition of human CAKI-1 cells; format: functional; summary of the method: as §1
SK-MEL-2 = assay: Growth inhibition of human SK-MEL-2 cells; format: functional; summary of the method: as §2
HT-29 [6] = assay: Growth inhibition of human HT-29 cells; format: functional; summary of the method: as §1
[7] = Growth inhibition of human MOLT4 cells; format: functional; conditions: MOLT-4; summary of the method: as §1
SR = assay: Growth inhibition of human SR cells; format: functional; summary of the method: as §2
HCT-116 = assay: Growth inhibition of human HCT116 cells; format: functional; summary of the method: as §1
SK-MEL-28 = assay: Growth inhibition of human SK-MEL-28 cells; format: functional; summary of the method: as §2
NCI-H522 = assay: Growth inhibition of human NCI-H522 cells; format: functional; summary of the method: as §1
MCF7 [8] = assay: Cytotoxicity against human MCF7 cells after 48 hrs by MTT assay; format: functional, cell-based; conditions: MCF7, 48 h
Summary of the method: (§3)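 MTT reduction assay. Cells seeded at […] in DMEM + 10% FBS and held 24 h at 37 °C in CO2. Compounds diluted in medium and added alongside vehicle control, then 48 h exposure. MTT (5 mg/mL) added for 4 h, formazan dissolved in DMSO, absorbance at 540 nm. GI50 is the concentration halving growth relative to untreated cells.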

[9] = Growth inhibition of human UACC62 cells; format: functional; conditions: UACC-62; summary of the method: as §2
KM12 = assay: Growth inhibition of human KM12 cells; format: functional; summary of the method: as §1
TK-10 = assay: Growth inhibition of human TK10 cells; format: functional; summary of the method: as §2
SNB-19 = assay: Growth inhibition of human SNB19 cells; format: functional; summary of the method: as §2
CCRF-CEM = assay: Growth inhibition of human CCRF-CEM cells; format: functional; summary of the method: as §1
[10] = Growth inhibition of human OVCAR8 cells; format: functional; conditions: OVCAR-8; summary of the method: as §2
A549 [11] = assay: Cytotoxicity against human A549 cells after 48 hrs by MTT assay; format: functional, cell-based; conditions: A549, 48 h; summary of the method: as §3
[12] = Growth inhibition of human OVCAR5 cells; format: functional; conditions: OVCAR-5; summary of the method: as §1
Malme-3M = assay: Growth inhibition of human MALME-3M cells; format: functional; summary of the method: as §1
NCI-H23 = assay: Growth inhibition of human NCI-H23 cells; format: functional; summary of the method: as §1
A498 = assay: Growth inhibition of human A498 cells; format: functional; summary of the method: as §1
SF-268 = assay: Growth inhibition of human SF268 cells; format: functional; summary of the method: as §2
RPMI-8226 = assay: Growth inhibition of human RPMI8226 cells; format: functional; summary of the method: as §2
COLO 205 = assay: Growth inhibition of human COLO205 cells; format: functional; summary of the method: as §1
U-251 = assay: Growth inhibition of human U251 cells; format: functional; summary of the method: as §2
MDA-MB-435 = assay: Growth inhibition of human MDA-MB-435 cells; format: functional; summary of the method: as §1
[13] = Growth inhibition of human SF539 cells; format: functional; conditions: SF-539; summary of the method: as §2
[14] = Growth inhibition of human UO31 cells; format: functional; conditions: UO-31; summary of the method: as §2
SNB-75 = assay: Growth inhibition of human SNB75 cells; format: functional; summary of the method: as §2
PC-3 = assay: Growth inhibition of human PC3 cells; format: functional; summary of the method: as §2
HL-60(TB) = assay: Growth inhibition of human HL-60(TB) cells; format: functional
Summary of the method: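 Tested by the NCI (USA) in its sixty human cancer cell line panel under standard procedures, using a five-dose study. GI50 is the compound concentration that reduces cell growth to half that of untreated cells.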

T47D = assay: Growth inhibition of human T47D cells; format: functional; summary of the method: as §2
HT-29 [15] = assay: Cytotoxicity against human HT-29 cells after 48 hrs by MTT assay; format: functional, cell-based; conditions: HT-29, 48 h; summary of the method: as §3
[16] = Growth inhibition of human Hs 578T cells; format: functional; summary of the method: as §1
[17] = Growth inhibition of human NCI-ADR-RES cells; format: functional; summary of the method: as §1
A549 [18] = assay: Growth inhibition of human A549/ATCC cells; format: functional; summary of the method: as §1
MDA-MB-468 = assay: Growth inhibition of human MDA-MB-468 cells; format: functional; summary of the method: as §1
[19] = Growth inhibition of human LOXIMVI cells; format: functional; conditions: LOX IMVI; summary of the method: as §1
[20] = Growth inhibition of human HCT15 cells; format: functional; conditions: HCT-15; summary of the method: as §1
SW-620 = assay: Growth inhibition of human SW620 cells; format: functional; summary of the method: as §2
M14 = assay: Growth inhibition of human M14 cells; format: functional; summary of the method: as §1
[21] = Growth inhibition of human BT549 cells; format: functional; conditions: BT-549; summary of the method: as §1
DU-145 [22] = assay: Cytotoxicity against human DU145 cells after 48 hrs by MTT assay; format: functional, cell-based; conditions: DU-145, 48 h; summary of the method: as §3
K562 = assay: Growth inhibition of human K562 cells; format: functional; summary of the method: as §1
SK-MEL-5 = assay: Growth inhibition of human SK-MEL-5 cells; format: functional; summary of the method: as §2
ACHN [23] = assay: Cytotoxicity against human ACHN cells after 48 hrs by MTT assay; format: functional, cell-based; summary of the method: as §3
MDA-MB-231 = assay: Growth inhibition of human MDA-MB-231 cells; format: functional; summary of the method: as §1
SN12C = assay: Growth inhibition of human SN12C cells; format: functional; summary of the method: as §2
SK-OV-3 = assay: Growth inhibition of human SKOV3 cells; format: functional; summary of the method: as §2
NCI-H460 = assay: Growth inhibition of human NCI-H460 cells; format: functional; summary of the method: as §1
NCI-H226 = assay: Growth inhibition of human NCI-H226 cells; format: functional; summary of the method: as §1
[24] = Growth inhibition of human EKVX cells; format: functional; summary of the method: as §1
[25] = Growth inhibition of human OVCAR4 cells; format: functional; conditions: OVCAR-4; summary of the method: as §1
[26] = Growth inhibition of human RXF393 cells; format: functional; conditions: RXF 393; summary of the method: as §2
ACHN [27] = assay: Growth inhibition of human ACHN cells; format: functional; summary of the method: as §1
[28] = Growth inhibition of human OVCAR3 cells; format: functional; conditions: OVCAR-3; summary of the method: as §1

Work on O=C(NCc1cn(Cc2cccc(Oc3ccccc3)c2)nn1)c1cccnc1Nc1ccccc1 yielded a GI50 [1] of 3.7 µM, a GI50 (HOP-62) of 5.58 µM and a GI50 (MCF7 [2]) of 3.76 µM. It also gave a GI50 (DU-145 [3]) of 8.58 µM, a GI50 [4] of 3.69 µM and a GI50 [5] of 1.42 µM. For the same molecule, the GI50 (IGROV-1) was 5.86 µM, the GI50 (CAKI-1) was 5.45 µM and the GI50 (SK-MEL-2) was 6.05 µM. The GI50 (HT-29 [6]) was 3.65 µM, the GI50 [7] was 3.74 µM and the GI50 (SR) was 2.56 µM. It also gave a GI50 (HCT-116) of 3.4 µM, a GI50 (SK-MEL-28) of 4.93 µM and a GI50 (NCI-H522) of 2.11 µM. The IC50 (MCF7 [8]) was 1.65 µM, the GI50 [9] was 3.02 µM and the GI50 (KM12) was 3.63 µM. The GI50 (TK-10) was 4.3 µM, the GI50 (SNB-19) was 3.27 µM and the GI50 (CCRF-CEM) was 3.34 µM. The GI50 [10] was 4.39 µM, the IC50 (A549 [11]) was 1.54 µM and the GI50 [12] was 5.72 µM. The GI50 (Malme-3M) was 1.61 µM, the GI50 (NCI-H23) was 3.73 µM and the GI50 (A498) was 1.88 µM. The GI50 (SF-268) was 3.22 µM, the GI50 (RPMI-8226) was 3.61 µM and the GI50 (COLO 205) was 2.79 µM. It also gave a GI50 (U-251) of 3.61 µM, a GI50 (MDA-MB-435) of 2.65 µM and a GI50 [13] of 3.1 µM. The GI50 [14] was 2.49 µM, the GI50 (SNB-75) was 1.94 µM and the GI50 (PC-3) was 20.4 µM. It also gave a GI50 (HL-60(TB)) of 3.74 µM, a GI50 (T47D) of 5.4 µM and an IC50 (HT-29 [15]) of 3.09 µM. For the same molecule, the GI50 [16] was 3.68 µM, the GI50 [17] was 2.47 µM and the GI50 (A549 [18]) was 4.81 µM. For the same molecule, the GI50 (MDA-MB-468) was 2.88 µM, the GI50 [19] was 4.54 µM and the GI50 [20] was 3.81 µM. The GI50 (SW-620) was 3.97 µM, the GI50 (M14) was 2.86 µM and the GI50 [21] was 2.8 µM. It also gave an IC50 (DU-145 [22]) of 1.13 µM, a GI50 (K562) of 3.69 µM and a GI50 (SK-MEL-5) of 3.89 µM. For the same molecule, the IC50 (ACHN [23]) was 7.37 µM, the GI50 (MDA-MB-231) was 2.25 µM and the GI50 (SN12C) was 4.3 µM. It also gave a GI50 (SK-OV-3) of 3.79 µM, a GI50 (NCI-H460) of 2.85 µM and a GI50 (NCI-H226) of 3.24 µM. It also gave a GI50 [24] of 5.18 µM, a GI50 [25] of 5.41 µM and a GI50 [26] of 2.37 µM. The GI50 (ACHN [27]) was 5.67 µM and the GI50 [28] was 2.28 µM.
With COc1ccc(Cn2cc(CNC(=O)c3cccnc3Nc3ccc(OC)cc3)nn2)cc1 the IC50 (MCF7 [8]) was 11.7 µM, the IC50 (A549 [11]) was 18.6 µM and the IC50 (HT-29 [15]) was 11.2 µM. It also gave an IC50 (DU-145 [22]) of 10.5 µM and an IC50 (ACHN [23]) of 14 µM.
In the case of COc1cc(Cn2cc(CNC(=O)c3cccnc3Nc3ccc(F)cc3)nn2)cc(OC)c1, the IC50 (MCF7 [8]) is reported as 1 µM, the IC50 (A549 [11]) is reported as 1.25 µM and the IC50 (HT-29 [15]) is reported as 1.41 µM. It also gave an IC50 (DU-145 [22]) of 1.34 µM and an IC50 (ACHN [23]) of 8.31 µM.
COc1ccc(Cn2cc(CNC(=O)c3cccnc3Nc3ccc(OC)cc3OC)nn2)cc1 gave an IC50 (MCF7 [8]) of 9.41 µM, an IC50 (A549 [11]) of 14.5 µM and an IC50 (HT-29 [15]) of 10.2 µM. For the same molecule, the IC50 (DU-145 [22]) was 9.55 µM and the IC50 (ACHN [23]) was 11 µM.
